Here are results for 22 compounds from ChEMBL document CHEMBL1125461, “Analogues of platelet activating factor. 6. Mono- and bis-aryl phosphate antagonists of platelet activating factor” (J Med Chem, 1992).

What all share (format): functional
The species named for assay [1] is Oryctolagus cuniculus. As to the kind of experiment: Compound was tested for its ability to inhibit PAF induced platelet aggregation in rabbit at a dose of 10 uM.
Assay [2] deals with Mus musculus. The experiment in a line: Compound was tested for protecting PAF-induced lethality in mouse at a dose of 0.5 mg/kg (Out of 41). In a few lines: (§1)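 Female Swiss-Webster mice (20–25 g) were dosed ip with compound in saline at 10 mL/kg, and controls got saline alone. Thirty minutes later, racemic C16-PAF in saline was given as an iv tail-vein bolus at 10 mL/kg (75–150 µg/kg PAF). Survival was checked at 1.5 h and was recorded as dead/total.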

Assay [3] concerns Mus musculus. As to the kind of experiment: Compound was tested for protecting PAF-induced lethality in mouse at a dose of 0.5 mg/kg (Out of 9). Summed up: as §1
For assay [4], the system named is Mus musculus. The experiment in a line: Compound was tested for protecting PAF-induced lethality in mouse at a dose of 0.5 mg/kg (Out of 38). Summed up: as §1
In assay [5] the test system is Oryctolagus cuniculus. As to the kind of experiment: Compound was tested for protecting PAF-induced lethality in rabbit at a dose of 3 mg/kg (Out of 2).
Assay [6] deals with Mus musculus. As to the kind of experiment: Compound was tested for protecting PAF-induced lethality in mouse at a dose of 2.5 mg/kg (Out of 10). In a few lines: as §1
In assay [7] the test system is Oryctolagus cuniculus. The experiment in a line: Compound was tested for protecting PAF-induced lethality in rabbit at a dose of 2.5 mg/kg (Out of 2). Summed up:
(§2)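 Rabbits got compound iv 15 min before an iv challenge of L-C16-PAF at 150 µg/kg, made from a methanol stock diluted in saline. Controls were saline-treated. Survival was checked at 1 h and was recorded as dead/total.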

Assay [8] relates to Mus musculus. The experiment in a line: Compound was tested for protecting PAF-induced lethality in mouse at a dose of 1.25 mg/kg (Out of 10). In a few lines: as §1
Assay [9] deals with Mus musculus. As to the kind of experiment: Compound was tested for protecting PAF-induced lethality in mouse at a dose of 1 mg/kg (Out of 10). In a few lines:
as §1

Assay [10] concerns Mus musculus. The experiment in a line: Compound was tested for protecting PAF-induced lethality in mouse at a dose of 0.5 mg/kg (Out of 11). In a few lines: as §1
For assay [11], the system named is Oryctolagus cuniculus. The experiment in a line: Compound was tested for protecting PAF-induced lethality in rabbit at a dose of 5 mg/kg (Out of 5). Summed up:
as §2

Assay [12] concerns Oryctolagus cuniculus. As to the kind of experiment: Compound was tested for protecting PAF-induced lethality in rabbit at a dose of 1 mg/kg (Out of 11). In a few lines: as §2
The subject of assay [13] is Oryctolagus cuniculus. As to the kind of experiment: Compound was tested for protecting PAF-induced lethality in rabbit at a dose of 2.5 mg/kg (Out of 4). Summed up:
as §2

The subject of assay [14] is Mus musculus. The experiment in a line: Compound was tested for protecting PAF-induced lethality in mouse at a dose of 0.5 mg/kg (Out of 830). In a few lines:
as §1

Assay [15] has as its system Mus musculus. The experiment in a line: Compound was tested for protecting PAF-induced lethality in mouse at a dose of 1 mg/kg (Out of 74). In a few lines:
as §1

The test system of assay [16] is Mus musculus. The experiment in a line: Compound was tested for protecting PAF-induced lethality in mouse at a dose of 0.5 mg/kg (Out of 220). In a few lines: as §1
In assay [17] the test system is Oryctolagus cuniculus. The experiment in a line: Compound was tested for protecting PAF-induced lethality in rabbit at a dose of 10 mg/kg (Out of 5). Summed up:
as §2

Assay [18] concerns Mus musculus. The experiment in a line: Compound was tested for protecting PAF-induced lethality in mouse at a dose of 1 mg/kg (Out of 88). In a few lines:
as §1

The subject of assay [19] is Oryctolagus cuniculus. The experiment in a line: Compound was tested for protecting PAF-induced lethality in rabbit at a dose of 1 mg/kg (Out of 3). In a few lines:
as §2

Assay [20] concerns Oryctolagus cuniculus. The experiment in a line: Compound was tested for protecting PAF-induced lethality in rabbit at a dose of 5 mg/kg (Out of 3). In a few lines:
as §2

For assay [21], the system named is Mus musculus. As to the kind of experiment: Compound was tested for protecting PAF-induced lethality in mouse at a dose of 0.5 mg/kg (Out of 49). Summed up: as §1
In assay [22] the test system is Mus musculus. The experiment in a line: Compound was tested for protecting PAF-induced lethality in mouse at a dose of 2.5 mg/kg (Out of 16). In a few lines: as §1
In assay [23] the test system is Oryctolagus cuniculus. As to the kind of experiment: Compound was tested for protecting PAF-induced lethality in rabbit at a dose of 10 mg/kg (Out of 2). Summed up:
as §2

The subject of assay [24] is Oryctolagus cuniculus. As to the kind of experiment: Compound was tested for protecting PAF-induced lethality in rabbit at a dose of 1 mg/kg (Out of 2). Summed up:
as §2

Assay [25] deals with Mus musculus. As to the kind of experiment: Compound was tested for protecting PAF-induced lethality in mouse at a dose of 10 mg/kg (Out of 12). In a few lines:
as §1

Assay [26] has as its system Mus musculus. The experiment in a line: Compound was tested for protecting PAF-induced lethality in mouse at a dose of 0.5 mg/kg (Out of 10). In a few lines: as §1
In assay [27] the test system is Mus musculus. As to the kind of experiment: Compound was tested for protecting PAF-induced lethality in mouse at a dose of 10 mg/kg (Out of 13). In a few lines:
as §1

Assay [28] concerns Mus musculus. As to the kind of experiment: Compound was tested for protecting PAF-induced lethality in mouse at a dose of 1 mg/kg (Out of 12). In a few lines: as §1
For assay [29], the species on record is Oryctolagus cuniculus. As to the kind of experiment: Compound was tested for its ability to inhibit PAF induced platelet aggregation in rabbit at a dose of 50 uM.
The species named for assay [30] is Oryctolagus cuniculus. As to the kind of experiment: Compound was tested for its ability to inhibit PAF induced platelet aggregation in rabbit (No inhibition observed at a compound concentration up to 10 uM).
Assay [31] concerns Mus musculus. As to the kind of experiment: Compound was tested for protecting PAF-induced lethality in mouse at a dose of 10 mg/kg (Out of 10). In a few lines:
as §1

Assay [32] deals with Mus musculus. The experiment in a line: Compound was tested for protecting PAF-induced lethality in mouse at a dose of 0.5 mg/kg (Out of 23). Summed up:
as §1

The structures appear in SMILES notation.

Usually Inhibition stands for the percentage by which the read-out fell short of the control. In the case of `CCCCCCCCCCCCCCCCOCC(COP(=O)(O)Oc1cccc(C/N=C(\S)Nc2ccccc2)c1)OC` (stereo not drawn), the Inhibition in assay [1] was found to be 22%.

Turning to `CCCCCCCCCCCCCCOc1ccc(OP(=O)([O-])Oc2cccc(C[n+]3csc(C)c3)c2)c(OC)c1`, the Lethality in assay [2] is 16 dead/total.

As for `CCCCCCCCCCCCCCOc1cccc(OP(=O)([O-])Oc2cccc(C[n+]3ccsc3)c2)c1OC`, in assay [3], the Lethality stood at 4 dead/total.

In assay [4], `CCCCCCCCCCCCCCOc1cccc(OP(=O)([O-])Oc2cccc(C[n+]3csc(C)c3)c2)c1C(C)=O` came in with a Lethality of 18 dead/total.

As to `CCCCCCCCCCCCOc1cccc(OCC(COP(=O)([O-])Oc2cccc(C[n+]3csc(C)c3)c2)OC)c1` (stereo not drawn), the Lethality in [5] is given as 1 dead/total.

For `CCCCCCCCCCCCCCCCCCNC(=O)OCC(COP(=O)([O-])Oc1ccccc1C[n+]1ccsc1)OC` (stereo not drawn), in assay [6], the Lethality came out at 0 dead/total.

Regarding `CCCCCCCCCCCCCCCCOCC(COP(=O)([O-])Oc1cccc(C[n+]2ccsc2)c1)OC` (stereo not drawn), the Lethality was 1 dead/total in assay [7] and 2 dead/total in [8].

For the compound `CCCCCCCCCCCCCCOc1cccc(OP(=O)([O-])Oc2cccc(C[n+]3ccsc3)c2)c1C(=O)OC`, the Lethality in assay [9] was 5 dead/total; in assay [10] it was 11 dead/total.

For `CCCCCCCCCCCCCCOc1cccc(OP(=O)([O-])Oc2cccc(C[n+]3csc(C)c3)c2)c1C(=O)OC`, the Lethality in [11] came out at 0 dead/total; in [9], 3 dead/total; in [12] it was 6 dead/total; in assay [13] it was 0 dead/total; in assay [14], 165 dead/total.

Compound `CCCCCCCCCCCCOc1cccc(OCC(COP(=O)([O-])Oc2cccc(C[n+]3ccsc3)c2)OC)c1C` (stereo not drawn) came in with a Lethality in assay [10] of 1 dead/total.

`CCCCCCCCCCCCCCCCOCC(COP(=O)([O-])Oc1ccccc1C[n+]1ccsc1)OC` (stereo not drawn) showed a Lethality in [7] of 1 dead/total.

Turning to `CCCCCCCCCCCCCCOc1cccc(OP(=O)([O-])Oc2cccc(C[n+]3csc(C)c3)c2)c1OC`, the Lethality in [15] amounted to 40 dead/total; in assay [16], 80 dead/total; in assay [17] it was 0 dead/total; in assay [18], 24 dead/total; in assay [19], 2 dead/total; in [20], 1 dead/total.

On to `CCCCCCCCCCCCOc1cccc(OCC(COP(=O)([O-])Oc2cccc(C[n+]3csc(C)c3)c2)OCC)c1C` (stereo not drawn), for which the Lethality in assay [21] was found to be 23 dead/total; in assay [22], 0 dead/total; in assay [7] it was 1 dead/total; in assay [23] it was 0 dead/total; in assay [24] it was 1 dead/total; in [25], 6 dead/total.

On to `CCCCCCCCCCCCCCc1cccc(OCC(COP(=O)([O-])Oc2cccc(C[n+]3ccsc3)c2)OC)c1` (stereo not drawn), for which the Lethality in [26] is on record as 0 dead/total; in [7], 1 dead/total.

For the compound `CCCCCCCCCCCCCCOc1cccc(OP(=O)([O-])Oc2cccc(C[n+]3c(C)sc(C)c3C)c2)c1OC`, the figures for the Lethality in [27] and in [28] were 6 dead/total and 9 dead/total, respectively.

With `CCCCCCCCCCCCCCCCOCC(COP(=O)([O-])Oc1cccc(C[n+]2csc(C)c2)c1)OC` (stereo not drawn), the Lethality in assay [7] is recorded as 1 dead/total; in assay [8], 4 dead/total.

As to `CCCCCCCCCCCCOc1cc(OP(=O)([O-])Oc2cccc(C[n+]3ccsc3)c2)c(C(C)(C)C)cc1C(C)(C)C`, in assay [29], the Inhibition was determined as 15%. In addition, in assay [7], the Lethality is 2 dead/total.

For `CCCCCCCCCCCCCCOc1cccc(OP(=O)([O-])Oc2cccc(CC[n+]3csc(C)c3)c2)c1OC`, in assay [30], the IC50 entry was “Not Active”.

Turning to `CCCCCCCCCCCCCCOc1ccc(C(=O)c2ccccc2)c(OP(=O)([O-])Oc2cccc(C[n+]3csc(C)c3)c2)c1`, the Lethality in assay [9] turned out to be 3 dead/total; in assay [31], 0 dead/total.

In the case of `CCCCCCCCCCCCOc1cc(C(C)(C)C)c(OP(=O)([O-])Oc2cccc(C[n+]3csc(C)c3)c2)cc1C(C)(C)C`, in [7], the Lethality stood at 0 dead/total.

The compound `CCCCCCCCCCCCCCOc1cccc(OP(=O)([O-])Oc2cccc(C[N+]3=CN=CC3)c2)c1OC` gave an Inhibition in assay [29] of 12%.

`CCCCCCCCCCCCCCOc1ccc(OP(=O)([O-])Oc2cccc(C[n+]3csc(C)c3)c2)c(C(C)=O)c1` came in with a Lethality in assay [32] of 6 dead/total.
